# Assay outcomes deposited in PubChem by Johns Hopkins Ion Channel Center.
# Rows were chosen to be rich in hits. Some 2.9% of all compounds tested hit in one or more screens of this group.
# TRPC6 inh: blocks the mouse TRPC6 cation channel | Q61143 | HEK293-TRPC6, membrane potential dye, ACh-evoked depolarization; hits give low values | AID 2553 | B-score at 10 µM | 310,000 compounds, 1.1% hits;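 active means B-score under library mean minus 3 SD, initial fluorescence not abnormally high, positive integrated signal ratio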;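 further: B-score derived from integrated fluorescence ratio over the kinetic read; more negative B-score means stronger inhibition of depolarization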
# TRPC6 activator: mouse TRPC6 channel activation | Q61143 | HEK293-TRPC6 membrane potential dye fluorescence; hits give high values | B-score at 10 µM | 310,000 compounds, 0.13% hits | AID 2550;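 active means B-score of the integrated fluorescence ratio above library mean plus 3 SD, and starting fluorescence ratio within library mean plus 5 SD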;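 further: higher score means more depolarization so channel activation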
# TRPC4 inh: TRPC4 (mouse) channel inhibition | 300,000 compounds, 0.39% hits | AID 2247 | Q9QUQ5 | HEK293 TRPC4beta/mu-opioid, DAMGO-evoked Fluo4 calcium flux; hits give low values | B-score at 10 µM;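 active means B-score over 3 SD under the library average, no early fluorescence shift, positive overall ratio signal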
#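 Assay system: HEK293 cells with stable TRPC4beta plus mu-opioid receptor expression; Probe or stimulus: DAMGO in two steps, submaximal then maximal; Dosing: single-point compound dosing; Measured by: Fluo4 calcium-dye fluorescence, kinetic read; Read-out basis: B score from integrated Fluo4 fluorescence ratio.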
# TRPC4 act: opens the mouse TRPC4 cation channel. Q9QUQ5. HEK293 TRPC4beta/mu-opioid, Fluo4 calcium fluorescence; hits give high values. B-score at 10 µM. 310,000 compounds, 0.49% hits;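 active means B-score above 5 SD of library B-scores, and initial fluorescence ratio not above library mean plus 5 SD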;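 further: positive B-score marks a calcium rise read as TRPC4 activation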
#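 Assay system: HEK293 stable line with TRPC4beta plus mu-opioid receptor; schedule: 45 min room-temperature Fluo4 loading, 110 s read; technique: kinetic Fluo4 calcium fluorescence; evaluation: integrated baseline-normalised fluorescence ratio, converted to per-well B score; controls: buffer (low) and maximal DAMGO (high)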
# TRPC4 PAM: TRPC4 (mouse) allosteric potentiation; Q9QUQ5; HEK293 TRPC4beta/mu-opioid, DAMGO EC20, Fluo-4 Ca2+ flux; hits give high values; B-score at 10 µM; 310,000 compounds, 0.42% hits; AID 2227;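 active means B-score of calcium response area above 5 SD of library B-scores, with initial fluorescence ratio within 5 SD of library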;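 further: B-score of integrated fluorescence ratio over time as area under calcium response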
# Kir21 inh: Kir2.1 (mouse) channel inhibition; P35561; HEK293-Kir2.1, FluxOR thallium flux fluorescence; hits give low values; B-score at 10 µM; 310,000 compounds, 0.85% hits;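 active means fluorescence ratio B-score at or below minus 3 SD of library scores, with starting-brightness B-score within 2 SD, cut at about -4.2 in these data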;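 further: channel flux triggered by added potassium and thallium sulfate stimulus; B-score of peak minus minimum fluorescence over baseline after thallium stimulus; more negative B-score means stronger Kir2.1 block with less thallium influx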
# Target sequence (P35561 whole entry, looked up): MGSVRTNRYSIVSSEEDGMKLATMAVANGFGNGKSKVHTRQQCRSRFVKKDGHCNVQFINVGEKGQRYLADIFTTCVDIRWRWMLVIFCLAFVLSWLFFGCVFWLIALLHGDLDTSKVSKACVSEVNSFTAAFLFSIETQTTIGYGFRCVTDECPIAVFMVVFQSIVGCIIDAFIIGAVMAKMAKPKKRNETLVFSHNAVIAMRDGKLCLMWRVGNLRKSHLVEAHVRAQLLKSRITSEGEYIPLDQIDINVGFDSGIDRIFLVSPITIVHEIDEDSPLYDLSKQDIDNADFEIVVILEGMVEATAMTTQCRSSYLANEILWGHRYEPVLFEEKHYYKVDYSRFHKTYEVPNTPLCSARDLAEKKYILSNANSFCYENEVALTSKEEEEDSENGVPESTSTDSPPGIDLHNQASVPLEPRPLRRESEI
# TRPC4 sel inh 2: second selectivity test of TRPC6 inhibitors: effect on mouse TRPC4. shares compounds with TRPC6 inh. HEK293 TRPC4/MOR, membrane potential dye fluorescence; channel activated by saturating DAMGO dose. inhibition, % at 10 µM. 920 compounds, 42% hits. AID 2776;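 active means compounds whose fluorescence signal differed from control wells by over 3 SD, either direction, in both duplicate plates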
# TRPC4 spec: selectivity of TRPC6 inhibitors: effect on mouse TRPC4. HEK293 TRPC4/mu-opioid, membrane potential fluorescence. shares compounds with TRPC6 inh. AID 2777. 920 compounds, 61% hits. activity change, negative = inhibition, % at 10 µM;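 active means rise or fall in signal beyond 3 SD of buffer-only wells in both replicate plates, either sign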;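 further: integrated kinetic ratio of fluorescence range over baseline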
# HEK293 MPD ctr 2-1: parental HEK293 nonspecific activity of TRPC6 inhibitors, second screen; shares compounds with TRPC6 inh; parental HEK293 membrane potential dye fluorescence; maximal acetylcholine challenge after compound addition; signal change vs control, % at 10 µM; 920 compounds, 31% hits;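 active means membrane potential signal moving either way by over 3 SD of the maximum-effect control, in both duplicate plates, meaning non-specific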
# HEK293 MPD ctr-1: checks TRPC6 inhibitor effects in parental HEK293 cells | shares compounds with TRPC6 inh | AID 2780 | 920 compounds, 60% hits | membrane potential signal change, % at 10 µM | parental HEK293 membrane potential dye fluorescence;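 active means membrane potential signal shifting up or down by more than 3 SD of buffer-only wells, on both duplicate plates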
# HEK293 MPD ctr-2: checks TRPC6 modulator effects in parental HEK293 cells. membrane potential signal change, % at 10 µM. membrane potential dye fluorescence. 2,400 compounds, 51% hits. shares compounds with TRPC6 inh;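 active means membrane potential signal moves up or down beyond 5 SD from buffer-only wells, on both duplicate plates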
# HEK293 MPD ctr 2-2: second check of TRPC6 modulator effects in parental HEK293 cells | shares compounds with TRPC6 inh | membrane potential dye fluorescence; after compound, maximal acetylcholine stimulation | inhibition, % at 10 µM | 2,400 compounds, 14% hits | AID 488926;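 active means membrane potential signal drops by more than 5 SD from the mean control signal, in both duplicate plates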;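 further: plate controls were acetylcholine ECmax control wells for no effect and buffer only wells for full effect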
# TRPC4/MOR mod: selectivity of TRPC6 modulators against mouse TRPC4; shares compounds with TRPC6 inh; HEK293 TRPC4/mu-opioid, membrane potential fluorescence; percent change from control (negative = decrease, positive = increase), % at 10 µM; 2,400 compounds, 69% hits; AID 488927;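 active means membrane potential signal moved up or down beyond 5 SD of buffer control wells, in both duplicate plates, actives on both sides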;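 further: plate controls were assay buffer wells for no effect and DAMGO maximal-effect wells for full effect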
# TRPC4/MOR inh 2: mouse TRPC4 off-target activity of TRPC6 modulators, second screen. inhibition, % at 10 µM. HEK293 TRPC4/mu-opioid, membrane potential dye fluorescence; stimulated with maximal-effect DAMGO. 2,400 compounds, 55% hits. AID 488928. shares compounds with TRPC6 inh;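 active means drop in membrane potential signal beyond 5 SD of the control wells in both duplicate plates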;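 further: TRPC4 counter screen for TRPC6 hits run under conditions tuned for TRPC6 not TRPC4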
# TRPC6 inh conf: confirmation of mouse TRPC6 inhibitors; HEK293-TRPC6, membrane potential dye, ACh-evoked depolarization; AID 488960; inhibition, % at 10 µM; shares compounds with TRPC6 inh; 3,300 compounds, 43% hits;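 active means fluorescence ratio falls more than 5 SD below the full-stimulation control mean, in both duplicate runs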;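 further: integrated fluorescence ratio of peak minus minimum over baseline after agonist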
# TRPC6 act conf: confirmation of mouse TRPC6 activators; shares compounds with TRPC6 inh; HEK293-TRPC6 membrane potential dye fluorescence, FDSS; activation, % at 10 µM; 2,800 compounds, 11% hits;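 active means ratio signal rise beyond 5 SD above unstimulated control wells' mean, seen in both duplicate runs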;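 further: plate controls were buffer EC0 wells for no effect and acetylcholine ECmax response for full effect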
# Numbers without * were called inactive; i = inactive; x = no result shown.
SMILES,TRPC6 inh,TRPC6 activator,TRPC4 inh,TRPC4 act,TRPC4 PAM,Kir21 inh,HEK293 MPD ctr-2,HEK293 MPD ctr 2-2,TRPC4/MOR mod,TRPC4/MOR inh 2,TRPC6 inh conf,TRPC6 act conf,others
CCN1CCN(c2ccc(S(=O)(=O)N3CCCCC3)cc2NC(=O)Cc2ccccc2)CC1,i,i,i,i,i,-0.41,x,x,x,x,x,x,
c1ccc(N2CCN(c3ccccc3)C2c2cccnc2)cc1,-5.6*,i,i,i,i,-2.8,i,i,18%*,31%*,i,x,
COCc1c(C#N)c(NCCc2ccc(F)cc2)nc(C)c1[N+](=O)[O-],-8*,i,i,i,i,0.34,x,x,x,x,i,i,TRPC4 sel inh 2=i;TRPC4 spec=i;HEK293 MPD ctr 2-1=i;HEK293 MPD ctr-1=i
CC(C)N(Cc1ccccc1)S(=O)(=O)c1ccc(F)cc1,i,i,i,i,i,-2.3,x,x,x,x,x,x,
O=C(CCN1CCCCO1)N1CCCC(Nc2ccc(F)c(F)c2)C1 (stereo unspecified),-5.8*,i,i,i,i,0,i,i,8.5%*,i,46%*,x,
COC(C[C@@H](O)C[C@H](O)[C@@H](C)OCc1ccccc1)OC,i,i,i,i,i,-0.36,x,x,x,x,x,x,
CC(C)CC(C)c1cc(N)nc2nc3ccccc3n12 (stereo unspecified),i,i,i,i,i,-1.1,x,x,x,x,x,x,
COc1ccc(C(C(=O)NC2CCCCC2)N(Cc2ccco2)C(=O)c2snc(C(N)=O)c2N)cc1 (stereo unspecified),i,i,i,i,i,0.54,x,x,x,x,x,x,
N#Cc1ccc(-c2cn(-c3ccccc3)c3[n+]2CCCS3)cc1,-6*,i,i,i,i,1.7,-214%*,i,-35%*,38%*,i,i,
CCc1ccc(CCC(=O)Nc2ccc(C(C)=O)cc2)o1,i,i,i,i,i,-0.03,x,x,x,x,x,x,
COP(=O)(OC)c1nc(-c2ccc([N+](=O)[O-])cc2)oc1N1CCCCC1,-7.1*,19*,i,i,i,-1,618%*,198%*,120%*,51%*,84%*,230%*,
Cc1ccc(OCC(=O)NCCC2=CCCCC2)cc1,-5*,i,i,i,i,-0.7,i,i,i,i,i,i,
O=C(c1ccc(Cl)cc1)N1CCN(CCc2ccccn2)CC1,i,i,i,i,i,1.4,x,x,x,x,x,x,
O=C(CCN1CCN2CCCC2C1)N1c2ccccc2Sc2ccc(Cl)cc21 (stereo unspecified),i,i,i,i,i,-0.76,x,x,x,x,x,x,
CCN(CC)c1ccc(/C=N/Nc2nc3ccccc3[nH]2)c(O)c1,-5.9*,i,i,i,i,0.09,i,i,-29%*,71%*,i,i,
CCN(CC)CCNC(=O)c1cn(CC)c2ccc(S(=O)(=O)N3CCOCC3)cc2c1=O,i,i,i,i,i,0.62,x,x,x,x,x,x,
CC(NCc1ccc(N(C)C)cc1)C1CC2CCC1C2 (stereo unspecified),-6.5*,i,i,i,i,-1.6,231%*,70%*,51%*,60%*,77%*,x,
O=C(COC(=O)c1ccc(Cl)nc1)Nc1cccnc1Cl,i,i,i,i,i,0.73,x,x,x,x,x,x,
COc1ccc(-c2n[nH]c(C)c2-c2cc(OC)ccc2O)cc1,-6*,i,i,i,i,0.78,i,i,i,i,i,i,
Cc1ccccc1-c1nc(CN2CCC(C(=O)NC3CC3)CC2)c(C)o1,i,i,i,i,i,-0.11,x,x,x,x,x,x,
CCC1CN(C(=O)NCc2ccc(F)cc2)c2cc(C)ccc2O1 (stereo unspecified),i,i,i,i,i,-1.9,x,x,x,x,x,x,
CCOc1ccc(-n2c(=O)c3sccc3n(CC(=O)NCC3CCCO3)c2=O)cc1 (stereo unspecified),i,i,i,i,i,-1.9,x,x,x,x,x,x,
NCC12CC3CC(C1)CC(c1ccc(Cl)cc1)(C3)C2,-7.1*,i,i,61*,i,-10*,x,x,x,x,72%*,i,TRPC4 sel inh 2=31%*;TRPC4 spec=i;HEK293 MPD ctr 2-1=i;HEK293 MPD ctr-1=-136%*
CCCn1c(C)cc(=O)c2cc(NC(=O)c3ccccn3)ccc21,-11*,i,i,i,i,-2,-345%*,126%*,-58%*,74%*,86%*,i,
Cc1nnc2ccc(-c3cccc(NC(=O)c4ccc(Cl)nc4)c3)nn12,-5.8*,i,i,i,i,0.25,i,i,-16%*,37%*,48%*,i,
CC(C)(C)C1CCC(OC(=O)C[N+]2(C)CCCCC2)CC1 (stereo unspecified),i,i,i,i,i,-2.2,x,x,x,x,x,x,
